In ChEMBL document CHEMBL2396654, “Discovery, synthetic methodology, and biological evaluation for antiphotoaging activity of bicyclic[1,2,3]triazoles: in vitro and in vivo studies” (2013):
Calls of active or inactive are those of the source. No cut-off for these calls is given here.

Key:
[1] = Antiphotoaging activity in HDF assessed as protection against 6 J/cm'2 UVA-induced reduction of cell survival at 5 uM treated 4 hrs before UVA irradiation measured after 24 hrs by MTT assay relative to control; assay type: functional; settings: Homo sapiens, light or radiation study, read-out: Survival
Outline: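 Normal human dermal fibroblasts (passages 5–10) seeded at 10 000 cells/well, grown overnight, exposed to compound at 5 μM for 4 h, then rinsed and irradiated in PBS with 6 J/cm2 UVA (365 nm lamp, 4.762 mW/cm2), after which medium was restored. After 24 h, MTT added for 2 h at 37 °C; formazan dissolved in DMSO, OD 540 nm. Reported as mean ± SD; three independent experiments, triplicate.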

HDF [2] = experiment: Antiphotoaging activity in HDF assessed as protection against 6 J/cm'2 UVA-induced reduction of cell proliferation at 1 to 5 uM measured after 24 hrs by irradiation by MTT assay; assay type: functional; settings: Homo sapiens, TDE = time-dependent effect
Outline: (§1)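 Fibroblasts seeded at 10 000 cells/well and left overnight. Pretreated with 0, 1, 2.5 or 5 μM for 2 or 4 h, then given 6 J/cm2 UVA in PBS; medium added back. After 24 h, MTT 2 h at 37 °C, formazan dissolved in DMSO, OD read at 540 nm. Three independent experiments.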

HDF [3] = experiment: Antiphotoaging activity in HDF assessed as protection against 6 J/cm'2 UVA-induced reduction of elastin mRNA expression treated 4 hrs before UVA irradiation by quantitative RT-PCR analysis; assay type: functional; settings: Homo sapiens
Outline: (§2)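 Fibroblasts treated with compound alone, UVA alone, or both. Total RNA extracted with Trizol; 2 μg reverse-transcribed. SYBR Green real-time qPCR with 0.3 μM each primer and 100 ng cDNA. GAPDH listed among the amplified genes.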

HDF [4] = experiment: Effect on elastin mRNA expression in HDF by quantitative RT-PCR analysis; assay type: functional; settings: Homo sapiens; outline: as §2
HDF [5] = experiment: Effect on procollagen 1 type 1 mRNA expression in HDF by quantitative RT-PCR analysis; assay type: functional; settings: Homo sapiens; outline: as §2
HDF [6] = experiment: Effect on ROS production in HDF at 5 uM after 4 hrs using DCFH-DA staining by flow cytometry; assay type: functional; settings: Homo sapiens
Outline: (§3)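 Fibroblasts treated 4 h at 5 μM or at various concentrations, then exposed to 6 J/cm2 UVA in PBS (365 nm peak) or sham-irradiated. Loaded with DCFH-DA 10 μM for 30 min at 37 °C. DCF fluorescence read by flow cytometry on FL-1. Three independent experiments.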

HDF [7] = experiment: Antiphotoaging activity in HDF assessed as protection against 6 J/cm'2 UVA-induced increase of MMP-1 mRNA expression treated 4 hrs before UVA irradiation by quantitative RT-PCR analysis; assay type: functional; settings: Homo sapiens; outline: as §2
HDF [8] = experiment: Antiphotoaging activity in HDF assessed as protection against 6 J/cm'2 UVA-induced reduction of COL1alpha1 mRNA expression treated 4 hrs before UVA irradiation by quantitative RT-PCR analysis; assay type: functional; settings: Homo sapiens; outline: as §2
HDF [9] = experiment: Antiphotoaging activity in HDF assessed as protection against 6 J/cm'2 UVA-induced reduction of ATP level at 5 uM treated 4 hrs before UVA irradiation by bioluminescent assay; assay type: functional; settings: Homo sapiens
Outline: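 Fibroblasts exposed 4 h to compound at 5 μM, then irradiated with 6 J/cm2 UVA in PBS. Cells lysed at once and debris spun off. Supernatant ATP measured by luciferin–luciferase bioluminescence. Expressed as percent of unirradiated, untreated control. Three independent experiments.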

HDF [10] = experiment: Antiphotoaging activity in HDF assessed as protection against 6 J/cm'2 UVA-induced reduction of procollagen 1 type 1 mRNA expression treated 4 hrs before UVA irradiation by quantitative RT-PCR analysis; assay type: functional; settings: Homo sapiens; outline: as §2
HDF [11] = experiment: Effect on fibronectin mRNA expression in HDF by quantitative RT-PCR analysis; assay type: functional; settings: Homo sapiens; outline: as §2
HDF [12] = experiment: Antiphotoaging activity in HDF assessed as protection against 6 J/cm'2 UVA-induced reduction of cell proliferation treated 2 to 4 hrs before UVA irradiation measured after 24 hrs by MTT assay; assay type: functional; settings: Homo sapiens; outline: as §1
HDF [13] = experiment: Effect on senescence-associated-beta-gal expression in HDF using 5-bromo-4-chloro-3-indoyl-beta-galactoside staining by microscopic analysis; assay type: functional; settings: Homo sapiens
HDF [14] = experiment: Effect on COL1alpha1 mRNA expression in HDF by quantitative RT-PCR analysis; assay type: functional; settings: Homo sapiens; outline: as §2
HDF [15] = experiment: Antiphotoaging activity in HDF assessed as protection against 6 J/cm'2 UVA-induced increase of MMP-1 protein expression treated 4 hrs before UVA irradiation by Western blot analysis; assay type: functional; settings: Homo sapiens
Outline: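 Fibroblasts pretreated with 5 μM, then given 6 J/cm2 UVA. Lysed in ice-cold RIPA with protease and phosphatase inhibitors; protein measured by Bradford. Immunoblot with rabbit monoclonal anti-MMP-1, actin as loading control. HRP secondary, chemiluminescence detection, densitometry. Three independent experiments.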

HDF [16] = experiment: Antiphotoaging activity in HDF assessed as increase of 6 J/cm'2 UVA-induced mitochondrial membrane potential treated 4 hrs before UVA irradiation using DiOC6 staining by flow cytometry; assay type: functional; settings: Homo sapiens
Outline: (§4)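 Normal fibroblasts (passages 5–10) pretreated 4 h at 5 μM or at various concentrations, then 6 J/cm2 UVA given in PBS (365 nm lamp, 4.762 mW/cm2) or sham-irradiated. Cells trypsinized, pelleted, stained with DiOC6 30 min at room temperature, washed, resuspended in PBS. Read at once by flow cytometry, FL-1 530/30 nm. Three independent experiments.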

HDF [17] = experiment: Effect on mitochondrial membrane potential in HDF at 5 uM after 4 hrs using DiOC6 staining by flow cytometry; assay type: functional; settings: Homo sapiens; outline: as §4
HDF [18] = experiment: Effect on MMP-1 mRNA expression in HDF by quantitative RT-PCR analysis; assay type: functional; settings: Homo sapiens; outline: as §2
HDF [19] = experiment: Antiphotoaging activity in HDF assessed as reduction of 6 J/cm'2 UVA-induced ROS production treated 4 hrs before UVA irradiation using DCFH-DA staining by flow cytometry; assay type: functional; settings: Homo sapiens; outline: as §3
Mus musculus = species: Mus musculus; experiment: Antiphotoaging activity in ICR mouse assessed as reduction of 3 J/cm'2 UVA-induced epidermal hypertrophy at 0.5 gram per square in dorsal skin immediately after UVA irradiation 3 times a week for up to 12 weeks; assay type: functional, organism-based
Outline: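 Female ICR mice, six weeks old, n = 4 per group, dorsal skin shaved. Given 3 J/cm2 UVA (4.762 mW/cm2), then 0.1% emulsion (Tefose 63 base) applied topically at 0.5 g per square right after irradiation. Done three times weekly for up to 12 weeks (total 108 J/cm2). Skin taken after final irradiation for histology.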

HDF [20] = experiment: Antiphotoaging activity in HDF assessed as protection against 6 J/cm'2 UVA-induced reduction of TIMP-1 mRNA expression treated 4 hrs before UVA irradiation by quantitative RT-PCR analysis; assay type: functional; settings: Homo sapiens; outline: as §2
HDF [21] = experiment: Antiphotoaging activity in HDF assessed as protection against 6 J/cm'2 UVA-induced reduction of fibronectin mRNA expression treated 4 hrs before UVA irradiation by quantitative RT-PCR analysis; assay type: functional; settings: Homo sapiens; outline: as §2
HDF [22] = experiment: Effect on TIMP-1 mRNA expression in HDF by quantitative RT-PCR analysis; assay type: functional; settings: Homo sapiens; outline: as §2
HDF [23] = experiment: Antiphotoaging activity in HDF assessed as reduction of 6 J/cm'2 UVA-induced senescence-associated-beta-gal positive cells treated 4 hrs before UVA irradiation using 5-bromo-4-chloro-3-indoyl-beta-galactoside staining by microscopic analysis; assay type: functional; settings: Homo sapiens

SMILES: C(#Cc1nnn2c1CCCC2)c1ccccc1
- viability at 5 µM [1]: 68.7%

SMILES: c1ccc(-c2nnn3c2CCC3)cc1
- viability at 5 µM [1]: 61.1%

SMILES: O=[N+]([O-])c1cccc(C#Cc2nnn3c2CCC3)c1
- viability at 5 µM [1]: 88.2%

SMILES: COc1cccc(-c2nnn3c2CCC3)c1
- viability at 5 µM [1]: 58%

SMILES: COc1cccc(-c2nnn3c2CCCC3)c1
- viability at 5 µM [1]: 63.7%

SMILES: Fc1ccccc1C#Cc1nnn2c1CCCC2
- viability at 5 µM [1]: 78.9%

SMILES: O=[N+]([O-])c1ccc(-c2nnn3c2CCCC3)cc1
- viability at 5 µM [1]: 52%

SMILES: COc1cccc(C#Cc2nnn3c2CCCC3)c1
- viability at 5 µM [1]: 61.9%

SMILES: c1ccc(-c2nnn3c2CCCC3)cc1
- viability at 5 µM [1]: 57%

SMILES: Fc1ccccc1C#Cc1nnn2c1CCC2
- viability at 5 µM [1]: 75.2%

SMILES: C(#Cc1nnn2c1CCC2)c1ccccc1
- viability at 5 µM [1]: 62.7%

SMILES: O=[N+]([O-])c1cccc(-c2nnn3c2CCC3)c1
- viability at 5 µM [1]: 52.8%

SMILES: COc1ccc(-c2nnn3c2CCC3)cc1
- viability at 5 µM [1]: 70.3%

SMILES: COc1ccc(-c2nnn3c2CCCC3)cc1
- viability at 5 µM [1]: 54%

SMILES: O=[N+]([O-])c1ccc(C#Cc2nnn3c2CCC3)cc1
- viability at 5 µM [1]: 84.1%

SMILES: CCc1ccc(C#Cc2nnn3c2CCCC3)cc1
- viability at 5 µM [1]: 55.7%

SMILES: COc1ccc(C#Cc2nnn3c2CCC3)cc1
- viability at 5 µM [1]: 73.2%

SMILES: O=[N+]([O-])c1cccc(C#Cc2nnn3c2CCCC3)c1
- viability at 5 µM [1]: 71.3%

SMILES: CCc1ccc(C#Cc2nnn3c2CCC3)cc1
- viability at 5 µM [1]: 80.7%

SMILES: COc1cccc(C#Cc2nnn3c2CCC3)c1
- Activity (HDF [2]): tde
- Activity (HDF [3]): Active
- Activity (HDF [4]): inactive
- Activity (HDF [5]): inactive
- Activity (HDF [6]): inactive
- Activity (HDF [7]): Active
- Activity (HDF [8]): Active
- Activity (HDF [9]): Active
- viability at 5 µM [1]: 95.3%
- Activity (HDF [10]): Active
- Activity (HDF [11]): inactive
- Activity (HDF [12]): Dose-dependent effect
- Activity (HDF [13]): inactive
- Activity (HDF [14]): inactive
- Activity (HDF [15]): Active
- Activity (HDF [16]): Dose-dependent effect
- Activity (HDF [17]): inactive
- Activity (HDF [18]): inactive
- Activity (HDF [19]): Dose-dependent effect
- Activity (Mus musculus): Active
- Activity (HDF [20]): Active
- Activity (HDF [21]): Active
- Activity (HDF [22]): inactive
- Activity (HDF [23]): Active

SMILES: Nc1ccccc1C#Cc1nnn2c1CCC2
- viability at 5 µM [1]: 71.2%

SMILES: COc1ccc(C#Cc2nnn3c2CCCC3)cc1
- viability at 5 µM [1]: 73%

SMILES: O=[N+]([O-])c1cccc(-c2nnn3c2CCCC3)c1
- viability at 5 µM [1]: 62%

SMILES: Nc1ccccc1-c1nnn2c1CCCC2
- viability at 5 µM [1]: 61%

SMILES: O=[N+]([O-])c1ccc(-c2nnn3c2CCC3)cc1
- viability at 5 µM [1]: 70%
